# TRPC6 inh – inhibitors of mouse TRPC6 channel; Q61143; HEK293-TRPC6, membrane potential dye, ACh-evoked depolarization; stronger effect = lower value; B-score at 10 µM; 310,000 tested, 1.1% active; AID 2553;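 active = B-score under library mean minus 3 SD, initial fluorescence not abnormally high, positive integrated signal ratio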;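 also: B-score derived from integrated fluorescence ratio over the kinetic read; more negative B-score means stronger inhibition of depolarization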
# Target sequence (Q61143 whole entry, looked up): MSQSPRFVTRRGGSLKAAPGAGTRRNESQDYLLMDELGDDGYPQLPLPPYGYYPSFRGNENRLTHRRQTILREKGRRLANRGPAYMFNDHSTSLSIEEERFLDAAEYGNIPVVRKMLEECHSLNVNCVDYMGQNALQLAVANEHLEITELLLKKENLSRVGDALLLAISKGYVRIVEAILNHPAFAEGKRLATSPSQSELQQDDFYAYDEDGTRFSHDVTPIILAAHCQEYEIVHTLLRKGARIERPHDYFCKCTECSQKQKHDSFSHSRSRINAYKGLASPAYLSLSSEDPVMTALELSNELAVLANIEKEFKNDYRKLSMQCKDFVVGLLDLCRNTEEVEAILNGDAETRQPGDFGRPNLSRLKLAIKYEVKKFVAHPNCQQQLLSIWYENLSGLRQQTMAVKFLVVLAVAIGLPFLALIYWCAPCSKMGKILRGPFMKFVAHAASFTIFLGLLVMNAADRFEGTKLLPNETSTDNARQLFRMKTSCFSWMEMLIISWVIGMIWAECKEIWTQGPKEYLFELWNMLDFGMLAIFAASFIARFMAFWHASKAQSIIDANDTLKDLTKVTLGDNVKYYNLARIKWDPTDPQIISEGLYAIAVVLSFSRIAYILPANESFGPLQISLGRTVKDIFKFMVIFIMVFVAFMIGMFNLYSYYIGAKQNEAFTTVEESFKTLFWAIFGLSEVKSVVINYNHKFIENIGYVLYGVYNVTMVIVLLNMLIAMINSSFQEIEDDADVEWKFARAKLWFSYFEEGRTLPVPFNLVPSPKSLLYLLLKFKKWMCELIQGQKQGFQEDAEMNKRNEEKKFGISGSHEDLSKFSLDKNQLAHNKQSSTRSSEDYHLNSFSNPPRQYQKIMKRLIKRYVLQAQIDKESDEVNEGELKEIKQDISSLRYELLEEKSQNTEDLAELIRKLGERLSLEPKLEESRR
# TRPC6 act – activators of mouse TRPC6 channel; Q61143; HEK293-TRPC6 membrane potential dye fluorescence; stronger effect = higher value; B-score at 10 µM; 310,000 tested, 0.13% active; AID 2550;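 active = B-score of the integrated fluorescence ratio above library mean plus 3 SD, and starting fluorescence ratio within library mean plus 5 SD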;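 also: higher score means more depolarization so channel activation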
# TRPC4 act – TRPC4 (mouse) channel activation; Q9QUQ5; HEK293 TRPC4beta/mu-opioid, Fluo4 calcium fluorescence; stronger effect = higher value; B-score at 10 µM; 310,000 tested, 0.49% active;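 active = B-score above 5 SD of library B-scores, and initial fluorescence ratio not above library mean plus 5 SD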;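 also: positive B-score marks a calcium rise read as TRPC4 activation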
#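 System: HEK293 cells stably co-expressing mouse TRPC4beta and mu-opioid receptor; Schedule: Fluo4 dye loading 45 min at room temperature, 110 s recording; Detection: Fluo4 fluorescence, kinetic; Evaluation: B-scored integrated calcium fluorescence ratio; Controls: buffer (low) and maximal DAMGO (high).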
# TRPC4 potent – allosterically enhances the mouse TRPC4 cation channel. HEK293 TRPC4beta/mu-opioid, DAMGO EC20, Fluo-4 Ca2+ flux; stronger effect = higher value. B-score at 10 µM. 310,000 tested, 0.42% active;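 active = B-score of calcium response area above 5 SD of library B-scores, with initial fluorescence ratio within 5 SD of library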;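 also: B-score of integrated fluorescence ratio over time as area under calcium response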
# TRPC4 block – inhibitors of mouse TRPC4 channel. HEK293 TRPC4beta/mu-opioid, DAMGO-evoked Fluo4 calcium flux; stronger effect = lower value. B-score at 10 µM. 300,000 tested, 0.39% active. Q9QUQ5;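 active = B-score over 3 SD under the library average, no early fluorescence shift, positive overall ratio signal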
#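 Assay system: Stable TRPC4beta/mu-opioid receptor HEK293 cells | Reagent: DAMGO in two steps, submaximal then maximal | Compound dosing: Single concentration per test compound | Signal: Fluo4 Ca2+ flux fluorescence | Evaluation: Per-well B score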
# TRPC4 spec 2 – second check of whether TRPC6 inhibitors also affect mouse TRPC4 | 920 tested, 42% active | AID 2776 | shares compounds with TRPC6 inh | HEK293 TRPC4/MOR, membrane potential dye fluorescence; channel activated by saturating DAMGO dose | inhibition, % at 10 µM;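 active = compounds whose fluorescence signal differed from control wells by over 3 SD, either direction, in both duplicate plates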
# TRPC4 spec – mouse TRPC4 off-target activity of TRPC6 inhibitors; shares compounds with TRPC6 inh; HEK293 TRPC4/mu-opioid, membrane potential fluorescence; activity change, negative = inhibition, % at 10 µM; 920 tested, 61% active; AID 2777;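 active = rise or fall in signal beyond 3 SD of buffer-only wells in both replicate plates, either sign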;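 also: integrated kinetic ratio of fluorescence range over baseline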
# HEK293 MPD ctr 2-1 – second check of TRPC6 inhibitor effects in parental HEK293 cells; shares compounds with TRPC6 inh; parental HEK293 membrane potential dye fluorescence; maximal acetylcholine challenge after compound addition; signal change vs control, % at 10 µM; 920 tested, 31% active; AID 2779;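 active = membrane potential signal moving either way by over 3 SD of the maximum-effect control, in both duplicate plates, meaning non-specific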
# HEK293 MPD ctr-1 – parental HEK293 nonspecific activity of TRPC6 inhibitors; shares compounds with TRPC6 inh; parental HEK293 membrane potential dye fluorescence; membrane potential signal change, % at 10 µM; 920 tested, 60% active; AID 2780;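 active = membrane potential signal shifting up or down by more than 3 SD of buffer-only wells, on both duplicate plates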
# HEK293 MPD ctr-2 – checks TRPC6 modulator effects in parental HEK293 cells; shares compounds with TRPC6 inh; membrane potential dye fluorescence; membrane potential signal change, % at 10 µM; 2,400 tested, 51% active;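 active = membrane potential signal moves up or down beyond 5 SD from buffer-only wells, on both duplicate plates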
# HEK293 MPD ctr 2-2 – parental HEK293 nonspecific activity of TRPC6 modulators, second screen | shares compounds with TRPC6 inh | membrane potential dye fluorescence; after compound, maximal acetylcholine stimulation | inhibition, % at 10 µM | 2,400 tested, 14% active | AID 488926;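 active = membrane potential signal drops by more than 5 SD from the mean control signal, in both duplicate plates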;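 also: plate controls were acetylcholine ECmax control wells for no effect and buffer only wells for full effect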
# TRPC4 ctr mod – tests whether TRPC6 modulators also affect mouse TRPC4. HEK293 TRPC4/mu-opioid, membrane potential fluorescence. percent change from control (negative = decrease, positive = increase), % at 10 µM. 2,400 tested, 69% active. shares compounds with TRPC6 inh;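 active = membrane potential signal moved up or down beyond 5 SD of buffer control wells, in both duplicate plates, actives on both sides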;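 also: plate controls were assay buffer wells for no effect and DAMGO maximal-effect wells for full effect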
# TRPC4/MOR inh 2 – second selectivity test of TRPC6 modulators against mouse TRPC4; shares compounds with TRPC6 inh; HEK293 TRPC4/mu-opioid, membrane potential dye fluorescence; stimulated with maximal-effect DAMGO; inhibition, % at 10 µM; 2,400 tested, 55% active; AID 488928;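 active = drop in membrane potential signal beyond 5 SD of the control wells in both duplicate plates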;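 also: TRPC4 counter screen for TRPC6 hits run under conditions tuned for TRPC6 not TRPC4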
# TRPC6 inh conf – confirmation of mouse TRPC6 inhibitors; shares compounds with TRPC6 inh; 3,300 tested, 43% active; inhibition, % at 10 µM; AID 488960; HEK293-TRPC6, membrane potential dye, ACh-evoked depolarization;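 active = fluorescence ratio falls more than 5 SD below the full-stimulation control mean, in both duplicate runs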;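 also: integrated fluorescence ratio of peak minus minimum over baseline after agonist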
# TRPC6 act conf – mouse TRPC6 activator confirmation | 2,800 tested, 11% active | HEK293-TRPC6 membrane potential dye fluorescence, FDSS | shares compounds with TRPC6 inh | activation, % at 10 µM;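 active = ratio signal rise beyond 5 SD above unstimulated control wells' mean, seen in both duplicate runs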;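 also: plate controls were buffer EC0 wells for no effect and acetylcholine ECmax response for full effect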
# * marks the source's active call; other numbers are inactive results; i = inactive; x = not tested or not shown. Most compounds without a hit are left out; they make up all but 2.3% or so of the library.
SMILES,TRPC6 inh,TRPC6 act,TRPC4 act,TRPC4 potent,TRPC4 block,TRPC4 spec 2,TRPC4 spec,HEK293 MPD ctr 2-1,HEK293 MPD ctr-1,HEK293 MPD ctr-2,HEK293 MPD ctr 2-2,TRPC4 ctr mod,TRPC4/MOR inh 2,TRPC6 inh conf,TRPC6 act conf
CC(C)N1CCc2c(sc(NC(=S)NC(=O)c3ccccc3)c2C#N)C1,i,48.2*,71*,i,i,x,x,x,x,i,i,8.0%*,i,i,i
O=C(CSc1ncc(-c2ccccc2)n1CC1CCCO1)N1CCCCC1 (stereo not drawn),-5.98*,i,i,i,i,x,x,x,x,99.5%*,i,13.0%*,i,i,x
Brc1ccc(CNc2nc3ccccc3n2CCN2CCCCC2)cc1,-5.17*,i,i,i,i,x,x,x,x,i,i,15.0%*,89.0%*,38.0%*,i
CCOC(=O)C1=C(N)Oc2cc(O)ccc2C1c1ccc(F)cc1F (stereo not drawn),i,i,i,i,i,x,x,x,x,x,x,x,x,x,x
CCOC(=O)C1(Cc2ccccc2)CCCN(C2CCCC2)C1 (stereo not drawn),i,i,i,i,i,x,x,x,x,x,x,x,x,x,x
COc1ccc(OCc2cc(C(=O)NCc3nc(C)cs3)no2)c(Cl)c1,i,i,i,i,i,x,x,x,x,x,x,x,x,x,x
N=c1c(C(=O)NC2CCCCC2)cc2c(=O)n3ccccc3nc2n1Cc1ccccc1,-8.04*,i,i,i,i,x,x,x,x,-141.5%*,i,-36.5%*,50.5%*,46.5%*,i
COc1ccc(C)cc1Nc1nc(N)c2cc(OC)c(OC)cc2n1,i,i,i,i,i,x,x,x,x,x,x,x,x,x,x
O=c1oc(Nc2cccc(F)c2)nc2ccccc12,i,i,i,i,i,x,x,x,x,x,x,x,x,x,x
c1ccc(Cn2nnc3cnccc32)cc1,-8.12*,i,i,i,-5*,i,i,i,i,x,x,x,x,i,i
COc1ccc(CCC(=O)NCC(=O)OCc2ccccc2)cc1,i,i,i,i,i,x,x,x,x,x,x,x,x,x,x
Cc1nc(N2CCCCC2)sc1C(=O)c1ccc(SCCO)c([N+](=O)[O-])c1,i,i,i,i,i,x,x,x,x,x,x,x,x,x,x
CCCN(CCC)CCCNc1ccc2nnc(-c3ccc(F)cc3)n2n1,-5.14*,i,94*,i,i,x,x,x,x,-190.0%*,i,-17.0%*,35.5%*,i,i
Cc1ccc(C(=O)Nc2ccc(N3CCN(C)CC3)cc2)cc1C,-6.07*,i,i,i,i,x,x,x,x,i,i,-15.0%*,44.5%*,41.5%*,i
Cc1cc(N2CC(C(=O)Nc3nccs3)CC2=O)ccc1C(C)C (stereo not drawn),i,i,i,i,i,x,x,x,x,x,x,x,x,x,x
O=[N+]([O-])c1cc(-c2ccc(/C=N\n3cnnc3)o2)cc([N+](=O)[O-])c1,-6.16*,i,i,i,i,x,x,x,x,-234.0%*,63.0%*,-34.5%*,41.5%*,i,i
Cc1cc(N)ccc1NC(=O)CN1CCOCC1,i,i,i,i,i,x,x,x,x,x,x,x,x,x,x
Cc1cc(C)n(C(=O)CNC(=O)c2cccc(Br)c2)n1,-5.82*,i,i,i,i,x,x,x,x,i,i,i,i,i,i
COc1cc2c(cc1OC)CN(C(=O)C1CCCN1S(=O)(=O)c1ccc(F)cc1)CC2 (stereo not drawn),i,i,i,i,i,x,x,x,x,x,x,x,x,x,x
Cc1ccc2c(c1)C1CN(C)CCC1N2C(=O)COc1ccc(N(C)S(=O)(=O)c2cccs2)cc1 (stereo not drawn),-6.02*,i,i,i,i,x,x,x,x,i,i,-22.0%*,76.0%*,53.0%*,i
CC(C)(C)NCc1cc(Br)ccc1OCc1cccs1,-11.1*,i,i,i,i,39.0%*,64.3%*,i,35.6%*,x,x,x,x,99.3%*,x
Cc1ccc(-c2c[n+](Cc3cccc(Cl)c3)c3n2CCC3)cc1,-5.13*,i,i,i,-6*,x,x,x,x,-147.0%*,i,-23.5%*,83.5%*,i,i
CCc1ccc(/C=C2/SC(=S)N(CCC(=O)NCCCN3CCOCC3)C2=O)cc1,-5.76*,i,i,i,i,x,x,x,x,i,i,i,45.0%*,39.0%*,i
OCC(Cc1ccccc1)Nc1c2ccccc2nc2ccccc12 (stereo not drawn),-8.99*,i,i,i,i,x,x,x,x,i,i,-88.0%*,69.5%*,54.5%*,i
Cc1ccc(C)c2[nH]c(=O)c(CN(CCN3CCCC3)C(=O)Nc3cccc(Cl)c3)cc12,-6.81*,i,i,i,i,x,x,x,x,i,67.0%*,i,80.5%*,59.5%*,i
C/C(=N/NC(=S)Nc1cccc(C)c1)c1cccc([N+](=O)[O-])c1,-5.27*,i,i,i,i,x,x,x,x,i,i,i,30.5%*,i,i
CCN(CC)CCn1c2ccccc2c2cnc(N=CN(C)C)c(C#N)c21,-7.15*,i,i,i,i,50.0%*,-19.8%*,i,-165.5%*,x,x,x,x,i,i
COc1ccc(-c2cc(=O)c3ccccc3o2)cc1,i,i,i,i,i,x,x,x,x,x,x,x,x,x,x
